How the values were obtained:
[1] = Modulation of P-gp (unknown origin) transfected in human MDA435/LCC6MDR cells assessed as reversible of paclitaxel resistance measured as IC50 for paclitaxel at 1 uM after 5 days by CellTiter 96 Aqueous assay
[2] = Modulation of P-gp (unknown origin) transfected in human MDA435/LCC6MDR cells assessed as reversing paclitaxel resistance measured as cell survival after 5 days by MTS assay
[3] = Modulation of P-gp (unknown origin) transfected in human MDA435/LCC6MDR cells assessed as reversing vincristine resistance measured as cell survival after 5 days by MTS assay
[4] = Modulation of P-gp (unknown origin) transfected in human MDA435/LCC6MDR cells assessed as reversing vinblastine resistance measured as cell survival after 5 days by MTS assay
[5] = Modulation of P-gp (unknown origin) transfected in human MDA435/LCC6MDR cells assessed as reversing doxorubicin resistance measured as cell survival after 5 days by MTS assay
[6] = Modulation of BCRP (unknown origin) transfected in human HEK293/R2 cells assessed as potentiation of topotecan-induced cytotoxicity measured as topotecan IC50 at 1 uM after 5 days by MTS assay
[7] = Modulation of MRP1 (unknown origin) transfected in human 2008/MRP1 cells assessed as potentiation of doxorubicin-induced cytotoxicity measured as doxorubicin IC50 at 1 uM after 5 days by MTS assay
[8] = target: ATP-dependent translocase ABCB1 (Homo sapiens, UniProt P08183); assay: Modulation of P-gp (unknown origin) transfected in human MDA435/LCC6MDR cells assessed as reversible of paclitaxel resistance measured as IC50 for paclitaxel at 10 uM after 5 days by CellTiter 96 Aqueous assay
In short: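 They were held 5 days at 37 °C and viability read by CellTiter 96 AQueous (MTS). […] RF = IC50 of PTX without modulator / IC50 with modulator.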

Sequence of ATP-dependent translocase ABCB1 (P08183 whole entry): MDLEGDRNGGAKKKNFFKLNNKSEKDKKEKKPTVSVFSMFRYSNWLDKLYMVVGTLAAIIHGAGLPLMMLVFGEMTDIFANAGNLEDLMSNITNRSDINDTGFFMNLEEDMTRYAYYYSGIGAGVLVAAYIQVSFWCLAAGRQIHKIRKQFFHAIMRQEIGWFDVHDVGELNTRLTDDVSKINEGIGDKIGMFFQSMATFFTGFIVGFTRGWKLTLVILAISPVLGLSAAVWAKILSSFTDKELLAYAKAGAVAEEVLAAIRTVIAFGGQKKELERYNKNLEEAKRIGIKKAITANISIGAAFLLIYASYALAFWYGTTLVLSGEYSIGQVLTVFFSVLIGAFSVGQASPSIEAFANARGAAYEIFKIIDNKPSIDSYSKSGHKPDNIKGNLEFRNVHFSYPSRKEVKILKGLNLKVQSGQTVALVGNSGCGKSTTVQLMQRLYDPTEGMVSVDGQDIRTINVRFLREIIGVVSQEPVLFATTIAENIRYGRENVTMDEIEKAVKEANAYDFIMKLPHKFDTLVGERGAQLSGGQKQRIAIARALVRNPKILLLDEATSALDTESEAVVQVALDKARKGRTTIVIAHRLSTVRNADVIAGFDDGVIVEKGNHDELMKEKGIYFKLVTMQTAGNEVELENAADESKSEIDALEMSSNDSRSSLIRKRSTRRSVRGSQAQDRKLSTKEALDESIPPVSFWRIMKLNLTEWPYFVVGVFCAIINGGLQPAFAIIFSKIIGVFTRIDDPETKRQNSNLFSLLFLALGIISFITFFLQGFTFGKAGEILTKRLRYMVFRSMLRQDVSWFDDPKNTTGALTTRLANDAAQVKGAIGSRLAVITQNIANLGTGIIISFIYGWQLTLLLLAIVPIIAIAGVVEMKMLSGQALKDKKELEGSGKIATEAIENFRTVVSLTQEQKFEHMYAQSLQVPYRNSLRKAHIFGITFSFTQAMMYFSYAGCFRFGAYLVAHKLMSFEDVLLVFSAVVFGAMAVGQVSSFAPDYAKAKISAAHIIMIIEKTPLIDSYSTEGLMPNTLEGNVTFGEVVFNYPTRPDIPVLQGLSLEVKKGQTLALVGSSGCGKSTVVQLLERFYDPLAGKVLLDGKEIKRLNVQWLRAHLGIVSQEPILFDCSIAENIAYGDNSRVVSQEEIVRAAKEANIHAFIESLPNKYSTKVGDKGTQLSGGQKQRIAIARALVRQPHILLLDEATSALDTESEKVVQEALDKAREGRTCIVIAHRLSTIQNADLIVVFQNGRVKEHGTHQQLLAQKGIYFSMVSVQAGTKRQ

## COc1cc(OC)c2c(c1)O[C@H](c1cc(OC)c(OC)c(OC)c1)[C@H](OC(=O)c1ccc(OC)c(OC)c1)C2
[1]
  IC50: 20 nM

## COc1cc(OC)c2c(c1)O[C@H](c1cc(OC)c(OC)c(OC)c1)[C@H](OC(=O)c1ccc(F)c(NC(=O)/C=C/c3cc(OC)c(OC)c(OC)c3)c1)C2
[1]
  IC50: 6.2 nM

## COc1ccc(/C=C/C(=O)O[C@@H]2Cc3c(OC)cc(OC)cc3O[C@@H]2c2cc(OC)c(OC)c(OC)c2)cc1
[1]
  IC50: 22 nM

## COc1cc(OC)c2c(c1)O[C@H](c1cc(OC)c(OC)c(OC)c1)[C@H](OC(=O)Cc1ccc(OC)c(OC)c1)C2
[1]
  IC50: 32 nM

## COc1cc(OC)c2c(c1)O[C@H](c1cc(OC)c(OC)c(OC)c1)[C@H](OC(=O)c1ccc(F)c(NC(=O)c3ccc(OC)c(OC)c3)c1)C2
[2]
  EC50: 159 nM
[3]
  EC50: 181 nM
[4]
  EC50: 193 nM
[5]
  EC50: 139 nM
[6]
  IC50: 176 nM
[7]
  IC50: 434 nM
[1]
  IC50: 3 nM

## COc1cc(OC)c2c(c1)O[C@H](c1cc(OC)c(OC)c(OC)c1)[C@@H](OC(=O)c1ccc(OC)c(OC)c1)C2
[1]
  IC50: 12 nM

## C=CCOc1cc(C(=O)O[C@@H]2Cc3c(OC)cc(OC)cc3O[C@@H]2c2cc(OC)c(OC)c(OC)c2)cc(OCC=C)c1OCC=C
[1]
  IC50: 12 nM

## COc1cc(OC)c2c(c1)O[C@H](c1cc(OC)c(OC)c(OC)c1)[C@@H](OC(=O)c1cc(OC)c(OC)c(OC)c1)C2=O
[1]
  IC50: 44 nM

## COc1cccc(C(=O)O[C@@H]2Cc3c(OC)cc(OC)cc3O[C@@H]2c2cc(OC)c(OC)c(OC)c2)c1
[1]
  IC50: 45 nM

## COc1cc(OC)c2c(c1)O[C@H](c1cc(OC)c(OC)c(OC)c1)[C@H](OC(=O)CCc1cc(OC)c(OC)c(OC)c1)C2
[1]
  IC50: 18 nM

## COc1cc(OC)c2c(c1)O[C@H](c1cc(OC)c(OC)c(OC)c1)[C@@H](OC(=O)c1ccc(F)c(NC(=O)c3ccc(OC)c(OC)c3)c1)C2
[2]
  EC50: 171 nM
[3]
  EC50: 147 nM
[4]
  EC50: 173 nM
[5]
  EC50: 208 nM
[6]
  IC50: 45 nM
[7]
  IC50: 142 nM

## COc1cc(OC)c2c(c1)O[C@H](c1cc(OC)c(OC)c(OC)c1)[C@H](OC(=O)c1ccc(F)c(NC(=O)c3cc(OC)c(OC)c(OC)c3)c1)C2
[2]
  EC50: 214 nM
[6]
  IC50: 207 nM
[7]
  IC50: 418 nM
[1]
  IC50: 3.3 nM

## COc1ccc(C(=O)O[C@@H]2Cc3c(OC)cc(OC)cc3O[C@@H]2c2cc(OC)c(OC)c(OC)c2)cc1
[1]
  IC50: 148 nM

## COc1cc(OC)c2c(c1)O[C@H](c1cc(OC)c(OC)c(OC)c1)[C@@H](OC(=O)c1ccc(F)c(NC(=O)/C=C/c3cc(OC)c(OC)c(OC)c3)c1)C2=O
[1]
  IC50: 28 nM

## COc1cc(OC)c2c(c1)O[C@H](c1cc(OC)c(OC)c(OC)c1)[C@H](OC(=O)/C=C/c1ccc(OC)c(OC)c1)C2
[2]
  EC50: 157 nM
[3]
  EC50: 167 nM
[4]
  EC50: 123 nM
[5]
  EC50: 160 nM
[1]
  IC50: 8.7 nM

## COc1cc(OC)c2c(c1)O[C@H](c1cc(OC)c(OC)c(OC)c1)[C@@H](OC(=O)c1ccc(F)c(NC(=O)c3ccc(OC)c(OC)c3)c1)C2=O
[1]
  IC50: 9.4 nM

## COc1cc(OC)c2c(c1)O[C@H](c1cc(OC)c(OC)c(OC)c1)[C@H](OC(=O)c1ccc(F)cc1)C2
[1]
  IC50: 53 nM

## COc1cc(OC)c2c(c1)O[C@H](c1cc(OC)c(OC)c(OC)c1)[C@@H](OC(=O)c1ccc(F)c(NC(=O)c3cc(OC)c(OC)c(OC)c3)c1)C2
[2]
  EC50: 140 nM
[3]
  EC50: 102 nM
[4]
  EC50: 108 nM
[5]
  EC50: 107 nM
[6]
  IC50: 38 nM
[7]
  IC50: 141 nM

## COc1ccc(CCC(=O)O[C@@H]2Cc3c(OC)cc(OC)cc3O[C@@H]2c2cc(OC)c(OC)c(OC)c2)cc1
[1]
  IC50: 40 nM

## COc1cc(OC)c2c(c1)O[C@H](c1cc(OC)c(OC)c(OC)c1)[C@@H](OC(=O)c1ccc(F)c(NC(=O)/C=C/c3ccc(OC)c(OC)c3)c1)C2
[2]
  EC50: 280 nM
[1]
  IC50: 6.6 nM

## COc1cc(OC)c2c(c1)O[C@H](c1cc(OC)c(OC)c(OC)c1)[C@@H](O)C2
[1]
  IC50: 136 nM

## COc1ccc(C(=O)O[C@H]2C(=O)c3c(OC)cc(OC)cc3O[C@@H]2c2cc(OC)c(OC)c(OC)c2)cc1
[1]
  IC50: 48 nM

## CCOc1cc(C(=O)O[C@@H]2Cc3c(OC)cc(OC)cc3O[C@@H]2c2cc(OC)c(OC)c(OC)c2)cc(OCC)c1OCC
[1]
  IC50: 113 nM

## COc1cc(OC)c2c(c1)O[C@H](c1cc(OC)c(OC)c(OC)c1)[C@H](OC(=O)c1cccc(F)c1)C2
[1]
  IC50: 97 nM

## COc1cc(OC)c2c(c1)O[C@H](c1cc(OC)c(OC)c(OC)c1)[C@H](OC(=O)CCc1ccc(OC)c(OC)c1)C2
[1]
  IC50: 19 nM

## COc1ccc(/C=C/C(=O)O[C@H]2Cc3c(OC)cc(OC)cc3O[C@@H]2c2cc(OC)c(OC)c(OC)c2)cc1
[1]
  IC50: 19 nM

## COc1ccc(/C=C/C(=O)O[C@H]2C(=O)c3c(OC)cc(OC)cc3O[C@@H]2c2cc(OC)c(OC)c(OC)c2)cc1
[1]
  IC50: 41 nM

## CC(=O)Oc1cc(OC(C)=O)c2c(c1)O[C@H](c1cc(OC(C)=O)c(OC(C)=O)c(OC(C)=O)c1)[C@H](OC(=O)c1cc(OC(C)=O)c(OC(C)=O)c(OC(C)=O)c1)C2
[1]
  IC50: 176 nM

## O=C(O[C@@H]1Cc2c(O)cc(O)cc2O[C@@H]1c1cc(O)c(O)c(O)c1)c1cc(O)c(O)c(O)c1 [(-)-Epigallocatechin-3-o-gallate]
[8]
  IC50: 123 nM
[1]
  IC50: 124 nM

## COc1cc(OC)c2c(c1)O[C@H](c1cc(OC)c(OC)c(OC)c1)[C@H](OC(=O)c1ccc(F)c(NC(=O)c3ccc(F)c(NC(=O)c4ccc(OC)c(OC)c4)c3)c1)C2
[1]
  IC50: 14 nM

## COc1cc(OC)c2c(c1)O[C@H](c1cc(OC)c(OC)c(OC)c1)[C@@H](OC(=O)c1ccc(F)c(NC(=O)c3cc(OC)c(OC)c(OC)c3)c1)C2=O
[1]
  IC50: 37 nM

## COc1ccc(C(=O)O[C@H]2Cc3c(OC)cc(OC)cc3O[C@@H]2c2cc(OC)c(OC)c(OC)c2)cc1
[1]
  IC50: 67 nM

## COc1cc(OC)c2c(c1)O[C@H](c1cc(OC)c(OC)c(OC)c1)[C@H](OC(=O)c1ccc(F)c(NC(=O)c3ccc(F)c(NC(=O)c4cc(OC)c(OC)c(OC)c4)c3)c1)C2
[1]
  IC50: 13 nM

## COc1ccc(CC(=O)O[C@@H]2Cc3c(OC)cc(OC)cc3O[C@@H]2c2cc(OC)c(OC)c(OC)c2)cc1
[1]
  IC50: 34 nM

## COc1cc(OC)c2c(c1)O[C@H](c1cc(OC)c(OC)c(OC)c1)[C@@H](OC(C)=O)C2=O
[1]
  IC50: 107 nM

## COc1cc(OC)c2c(c1)O[C@H](c1cc(OC)c(OC)c(OC)c1)[C@H](OC(=O)c1ccc(F)c(NC(C)=O)c1)C2
[1]
  IC50: 15 nM

## C=CCOc1cc(C(=O)O[C@H]2C(=O)c3c(OC)cc(OC)cc3O[C@@H]2c2cc(OC)c(OC)c(OC)c2)cc(OCC=C)c1OCC=C
[1]
  IC50: 32 nM

## COc1cc(OC)c2c(c1)O[C@H](c1cc(OC)c(OC)c(OC)c1)[C@H](OC(=O)/C=C/c1cc(OC)c(OC)c(OC)c1)C2
[6]
  IC50: 357 nM
[7]
  IC50: 322 nM

## COc1cc(OC)c2c(c1)O[C@H](c1cc(OC)c(OC)c(OC)c1)[C@@H](OC(=O)c1ccc(F)c(NC(=O)/C=C/c3cc(OC)c(OC)c(OC)c3)c1)C2
[2]
  EC50: 225 nM

## COc1cc(OC)c2c(c1)O[C@H](c1cc(OC)c(OC)c(OC)c1)[C@@H](OC(=O)c1ccc(OC)c(OC)c1)C2=O
[1]
  IC50: 37 nM

## COc1cc(OC)c2c(c1)O[C@H](c1cc(OC)c(OC)c(OC)c1)[C@H](OC(=O)c1ccc(F)c(N(C)C)c1)C2
[1]
  IC50: 36 nM

— BindingDB's records for doi:10.1021/acs.jmedchem.5b00085 (The Hong Kong Polytechnic University, 2015)
